Experimental data from article PMC10353488 (Journal of medicinal chemistry, 2020).

Experiments:
[1] = tested on: human keratinocyte (HaCaT) cells; assay: Cytotoxicity assay; assay type: cell-based; details: 50 μg/mL, 24 h
E. coli K12 = assay: Broth microdilution antibacterial assay, E. coli K12; assay type: cell-based, Escherichia coli; details: concentrations up to 256 μg/mL
S. aureus JE2 = assay: Broth microdilution antibacterial assay, S. aureus JE2; assay type: cell-based, Staphylococcus aureus; details: concentrations up to 256 μg/mL
[2] = Metabolic stability in human liver microsomes; assay type: in vitro ADME; details: human liver microsomes with NADPH
[3] = tested on: C. trachomatis serovar L2; assay: Inclusion forming units; assay type: cell-based, Chlamydia trachomatis; details: for impact on chlamydiae (infectious progeny, IFU): added 8 h after infection, 24 h; for inhibitory activity against chlamydiae (Figure 5a): ACP1b at 50 μg/mL, 40 at 50 μg/mL and 5.20 μg/mL
Chlamydia = details: cited from earlier work
H. influenzae = details: cited from earlier work
[4] = cited from earlier work
C. trachomatis = details: cited from earlier work
N. meningitidis = details: cited from earlier work
E. coli ClpP = details: cited from earlier work
[5] = target: recombinant ClpP1 and ClpP2 from C. trachomatis L2 (Chlamydia trachomatis serovar D, UniProt O84712+P38002); assay: In vitro casein degradation assay, chlamydial ClpP1/ClpP2; assay type: biochemical; details: 6 μM ClpP1 and ClpP2
Outline: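 C-terminal His6-tagged C. trachomatis L2 ClpP1 and ClpP2 (6 μM each) were purified from clpAPX-null E. coli and used without AAA+ chaperone. Enzyme was preincubated with compound or DMSO for 30 min at 32 °C in HEPES pH 7.6/KCl/MgCl2/DTT/glycerol buffer, then 20 μM FITC-casein was added. Fluorescence (ex 490/em 525 nm) was read every 3 min for 3 h. Unlabeled casein digests were run on SDS-PAGE. ≥3 runs, ≥2 protein preparations.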

ClpP = assay: In vitro casein degradation assay without AAA+ chaperone; assay type: biochemical; details: FITC-casein 20 μM, 32°C, 3 h
human ClpP = human ClpP (Homo sapiens, UniProt Q16740); assay: In vitro casein degradation assay, human ClpP; assay type: biochemical; details: 1 μM ClpP
Outline: (§1)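 Human or mouse ClpP ORF minus the mitochondrial localization signal was codon-optimised, C-terminally His6-tagged, and expressed and purified from clpAPX-null E. coli. 1 μM enzyme, without AAA+ chaperone, was preincubated 30 min at 32 °C with compound or DMSO in 25 mM HEPES pH 7.6 buffer before adding 20 μM FITC-casein. Fluorescence (ex 490/em 525 nm) was read every 3 min over 3 h. ≥3 runs, ≥2 protein preparations.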

mouse ClpP = mouse ClpP (Mus musculus, UniProt O88696); assay: In vitro casein degradation assay, mouse ClpP; assay type: biochemical; details: 1 μM ClpP
Outline: as §1

D. melanogaster = assay: Toxicity; assay type: in vivo, Drosophila melanogaster; details: 0.25, 0.5, and 1.0 mM
Outline: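 Eggs from two different crosses collected for 8 hours in culture flasks on solid agar base (5% w/v) topped with live baker's yeast plus sugar.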

[6] = tested on: epithelial cervix adenocarcinoma (HeLa 229) cells; assay: Cytotoxicity assay; assay type: cell-based, human; details: 50 μg/mL, 24 h
[7] = target: recombinant ClpP from E. coli (Escherichia coli, UniProt P0A6G7); assay: In vitro casein degradation assay, E. coli ClpP; assay type: biochemical; details: 1 or 0.1 (40 only) μM ClpP
HEp-2 cells = assay: Host cell morphology and viability under phase contrast microscopy; assay type: cell-based, human; details: 100 μg/mL
Outline: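 HEp-2 cells grown in DMEM with 2% L-glutamine and 10% FBS at 37 °C, infected with C. trachomatis L2 at MOI 1. Test compound added in triplicate at 8 hpi. After 16 h (24 h total incubation), host cell morphology and viability inspected by phase contrast microscopy against untreated control cells.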

mouse ClpP, sequence (O88696 53-272): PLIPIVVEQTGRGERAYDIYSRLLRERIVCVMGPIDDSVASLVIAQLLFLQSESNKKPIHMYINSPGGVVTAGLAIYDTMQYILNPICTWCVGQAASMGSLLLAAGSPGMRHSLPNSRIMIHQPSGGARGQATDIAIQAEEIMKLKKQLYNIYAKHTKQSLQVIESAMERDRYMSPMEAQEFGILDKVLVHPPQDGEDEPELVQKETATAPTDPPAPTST
human ClpP, sequence (Q16740 57-277): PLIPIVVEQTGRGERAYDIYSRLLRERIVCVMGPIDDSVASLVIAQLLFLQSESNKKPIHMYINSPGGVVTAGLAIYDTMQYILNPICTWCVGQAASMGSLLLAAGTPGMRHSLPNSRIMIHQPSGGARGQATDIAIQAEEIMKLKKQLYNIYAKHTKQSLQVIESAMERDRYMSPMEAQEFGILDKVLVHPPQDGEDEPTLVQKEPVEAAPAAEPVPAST
recombinant ClpP from E. coli, sequence (P0A6G7 15-207): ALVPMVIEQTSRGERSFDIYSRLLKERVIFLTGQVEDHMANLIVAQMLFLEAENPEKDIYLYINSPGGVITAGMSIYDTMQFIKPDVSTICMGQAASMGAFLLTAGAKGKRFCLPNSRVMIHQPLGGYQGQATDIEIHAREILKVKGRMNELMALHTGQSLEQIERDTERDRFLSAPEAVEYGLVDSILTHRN

Compound: 1-(4-(3,4-dichlorophenyl)piperazin-1-yl)-2-((5-(trifluoromethyl)pyridin-2-yl)sulfonyl) propan-1-one [Compound 37]
- toxicity towards HaCaT cells [1]: more tolerated
- bacterial death (E. coli K12): bacterial death was not observed
- bacterial death (S. aureus JE2): bacterial death was not observed
- CL(int) Mean [2]: 111.96 uL/(min*mg protein)
- CL(int,H) Mean [2]: 873.80 mL/(min*kg bodywgt.)
- T1/2 Mean [2]: 6.25 min
- impact on chlamydiae (infectious progeny, IFU) ([3]; 50 μg/mL): remarkable impact

Compound: 2-bromoethylamine [Compound 21]
- bacterial death (E. coli K12): bacterial death was not observed
- bacterial death (S. aureus JE2): bacterial death was not observed

Compound: CC[C@H]1OC(=O)[C@H](C)[C@@H](O[C@H]2C[C@@](C)(OC)[C@@H](O)[C@H](C)O2)[C@H](C)[C@@H](O[C@@H]2O[C@H](C)C[C@H](N(C)C)[C@H]2O)[C@](C)(O)C[C@@H](C)CN(C)[C@H](C)[C@@H](O)[C@]1(C)O [Azithromycin]
- minimal chlamydicidal concentrations (MCCs) (Chlamydia): 4 µg/mL

Compound: CC(C)(C(=O)NCCSc1ccccc1Cl)S(=O)(=O)c1ccc(C(F)(F)F)cn1 [Compound 1]
- antibacterial activity against H. influenzae (H. influenzae): 32 µg/mL
- fold less potent than ADEP1 [4]: 10-20 fold
- formation of infectious EBs (C. trachomatis): drastic decrease
- antibacterial activity against N. meningitidis (N. meningitidis): 64 µg/mL

Compound: CC(C)(C(=O)NCCCc1ccccc1)S(=O)(=O)c1ccc(C(F)(F)F)cn1 [Compound 2]
- antibacterial activity against H. influenzae (H. influenzae): 8 µg/mL
- fold less potent than ADEP1 [4]: 10-20 fold
- formation of infectious EBs (C. trachomatis): drastic decrease
- activation of E. coli ClpP in an enzymatic assay (E. coli ClpP): activate
- inhibitory activity against chlamydiae (Figure 5a) [3]: good inhibitory activity
- antibacterial activity against N. meningitidis (N. meningitidis): 16 µg/mL

Compound: CC(C)(C(=O)NCCCc1ccccc1)S(=O)(=O)c1ccccc1 [Compound 9, 2-Methyl-N-(3-Phenylpropyl)-2-(phenylsulfonyl)propanamide]
- activation of chlamydial ClpP1, ClpP2 or the ClpP1/2 dimer [5]: some residual decomposition
- ClpP-dependent casein degradation in the absence of a chaperone (ClpP): little or no degradation

Compound: CC(C)(C(=O)NCCCc1ccccc1)S(=O)(=O)c1ccc(C(F)(F)F)cc1 [Compound 11, 2-Methyl-N-(3-Phenylpropyl)-2-((4-(trifluoromethyl)phenyl)sulfonyl)propanamide]
- activation of human ClpP (human ClpP): activated
- activation of chlamydial ClpP1, ClpP2 or the ClpP1/2 dimer [5]: some residual decomposition
- toxicity towards HaCaT cells [1]: presented toxicity
- bacterial death (E. coli K12): bacterial death was not observed
- bacterial death (S. aureus JE2): bacterial death was not observed
- activation of mouse ClpP (mouse ClpP): activated
- CL(int,H) Mean [2]: 890.58 mL/(min*kg bodywgt.)
- toxicity against D. melanogaster (survival rate) (D. melanogaster): did not show toxicity
- ClpP-dependent casein degradation in the absence of a chaperone (ClpP): enabled some species of ClpP to degrade casein
- toxicity towards HeLa 229 cells [6]: presented toxicity
- impact on chlamydiae (infectious progeny, IFU) ([3]; 50 μg/mL): remarkable impact

Compound: CC(C)(C(=O)NCCSc1ccccc1Cl)S(=O)(=O)c1ccccc1 [Compound 16, N-(2-((2-chlorophenyl)thio)ethyl)-2-methyl-2-(phenylsulfonyl)propanamide]
- ClpP-dependent casein degradation in the absence of a chaperone (ClpP): little or no degradation

Compound: CC(C)(C(=O)NCCSc1ccc(Cl)cc1)S(=O)(=O)c1ccccc1 [Compound 17, N-(2-((4-Chlorophenyl)thio)ethyl)-2-methyl-2-(phenylsulfonyl)propanamide]
- ClpP-dependent casein degradation in the absence of a chaperone (ClpP): little or no degradation

Compound: CC(C)(C(=O)NCCSc1ccc(Cl)cc1)S(=O)(=O)c1ccc(C(F)(F)F)cn1 [Compound 20]
- toxicity against D. melanogaster (survival rate) (D. melanogaster): did not show toxicity

Compound: CC(C)(C(=O)NCCOc1ccccc1)S(=O)(=O)c1ccc(C(F)(F)F)cc1 [Compound 24, 2-Methyl-N-(2-Phenoxyethyl)-2-))4-(trifluoromethyl)phenyl(sulfonyl(propenamide]
- toxicity towards HaCaT cells [1]: more tolerated
- CL(int,H) Mean [2]: 1840.91 mL/(min*kg bodywgt.)
- toxicity against D. melanogaster (survival rate) (D. melanogaster): did not show toxicity
- impact on chlamydiae (infectious progeny, IFU) ([3]; 50 μg/mL): remarkable impact

Compound: CC(C)(C(=O)NCCOc1ccccc1)S(=O)(=O)c1ccc(C(F)(F)F)cn1 [Compound 25, 2-Methyl-N-(2-Phenoxyethyl)-2-))5-(trifluoromethyl)pyridin-2-yl(sulfonyl(propenamide]
- bacterial death (E. coli K12): bacterial death was not observed
- bacterial death (S. aureus JE2): bacterial death was not observed
- CL(int,H) Mean [2]: 1461.60 mL/(min*kg bodywgt.)
- impact on chlamydiae (infectious progeny, IFU) ([3]; 50 μg/mL): remarkable impact

Compound: CC(C)(C(=O)NCCOc1ccccc1Cl)S(=O)(=O)c1ccccc1 [Compound 26, N-(2-(2-Chlorophenoxy)ethyl)-2-methyl-2-(Phenylsulfonyl)propanamide]
- toxicity against D. melanogaster (survival rate) (D. melanogaster): did not show toxicity

Compound: CC(C)(C(=O)NCCOc1ccccc1Cl)S(=O)(=O)c1ccc(C(F)(F)F)cn1 [Compound 28, N-(2-(2-Chlorophenoxy)ethyl)-2-methyl-2-((5-(trifluoromethyl)pyridin-2-yl)sulfonyl) propanamide]
- bacterial death (E. coli K12): bacterial death was not observed
- bacterial death (S. aureus JE2): bacterial death was not observed

Compound: Cc1ccccc1N1CCN(C(=O)C(C)(C)S(=O)(=O)c2ccc(C(F)(F)F)cn2)CC1 [Compound 35, 2-methyl-1-(4-(o-tolyl)piperazin-1-yl)-2-((5-(trifluoromethyl)pyridin-2-yl)sulfonyl)propan-1-one]
- bacterial death (E. coli K12): bacterial death was not observed
- bacterial death (S. aureus JE2): bacterial death was not observed
- impact on chlamydiae (infectious progeny, IFU) ([3]; 50 μg/mL): remarkable impact

Compound: CC(C)(C(=O)N1CCN(Cc2ccc(Cl)cc2)CC1)S(=O)(=O)c1ccc(C(F)(F)F)cn1 [Compound 40, 2-methyl-1-(4-(4-Chlorobenzyl)piperazin-1-yl)-2-((5-(trifluoromethyl)pyridin-2-yl)sulfonyl) propan-1-one]
- activation of human ClpP (human ClpP): did not activate
- activation of E. coli ClpP [7]: strong activator
- bacterial death (E. coli K12): bacterial death was not observed
- cell toxicity to host cells (HEp-2 cells): did not observe cell toxicity
- bacterial death (S. aureus JE2): bacterial death was not observed
- activation of mouse ClpP (mouse ClpP): did not activate
- toxicity against D. melanogaster (survival rate) (D. melanogaster): did not show toxicity
- ClpP-dependent casein degradation in the absence of a chaperone (ClpP): enabled some species of ClpP to degrade casein
- toxicity towards HeLa 229 cells [6]: not toxic
- inclusion yields lower than the untreated cells ([3]; 12.5 μg/mL): around 60%
- impact on chlamydiae (infectious progeny, IFU) ([3]; 50 μg/mL): remarkable impact
- mechanism of action (bacteriostatic or bactericidal) ([3]; 50 μg/mL, washout experiment): bacteriostatic
- activity compared with penicillin ([3]; 40 at 50 μg/mL, penicillin at 5 U/mL ~ 3 μg/mL): on par with penicillin
- activity compared with spectinomycin ([3]; 40 at 50 μg/mL, spectinomycin at 128 μg/mL): superior activity than spectinomycin
- inhibitory activity against chlamydiae (Figure 5a) [3]: good inhibitory activity

Compound: CC(C)(C(=O)N1CCN(Cc2cccc(Cl)c2)CC1)S(=O)(=O)c1ccc(C(F)(F)F)cn1 [Compound 41, 2-methyl-1-(4-(3-chlorobenzyl)piperazin-1-yl)-2-((5-(trifluoromethyl)pyridin-2-yl)sulfonyl) propan-1-one]
- toxicity against D. melanogaster (survival rate) (D. melanogaster): did not show toxicity
- impact on chlamydiae (infectious progeny, IFU) ([3]; 50 μg/mL): remarkable impact

Compound: Cc1ccc(CN2CCN(C(=O)C(C)(C)S(=O)(=O)c3ccc(C(F)(F)F)cn3)CC2)cc1 [Compound 42, 2-methyl-1-(4-(4-methylbenzyl)piperazin-1-yl)-2-((5-(trifluoromethyl)pyridin-2-yl)sulfonyl) propan-1-one]
- toxicity towards HaCaT cells [1]: more tolerated
- bacterial death (E. coli K12): bacterial death was not observed
- bacterial death (S. aureus JE2): bacterial death was not observed

Compound: C[C@H]1c2cccc(O)c2C(=O)C2=C(O)[C@]3(O)C(=O)C(C(N)=O)=C(O)[C@@H](N(C)C)[C@@H]3[C@@H](O)[C@@H]21.O [Doxycycline]
- minimal chlamydicidal concentrations (MCCs) (Chlamydia): 1 µg/mL
